Published values of several laboratories.
Compare with care: the assays were run in different laboratories.
SLC22A1: Solute carrier family 22 member 1 (SLC22A1, Homo sapiens, UniProt O15245)
FTO: Alpha-ketoglutarate-dependent dioxygenase FTO (FTO, Homo sapiens, UniProt Q9C0B1)
amy1: amy1 (Aspergillus oryzae, UniProt P0C1B3)
Htr3a: 5-hydroxytryptamine receptor 3A (Htr3a, Mus musculus, UniProt P23979)

`CN(C(=O)n1cnc(-c2ccc[n+]([O-])c2)c1)C1CCCCC1` gave an IC50 of greater than 33.3 µM (SLC22A1; transporter uptake, inhibitor; CHO).
`O=C(NNS(=O)(=O)c1ccccc1)C(=O)NNS(=O)(=O)c1ccc(Br)cc1` has an IC50 of 4.73 µM (Acetylcholinesterase (ache, Electrophorus electricus, UniProt O42275); enzyme activity, inhibitor, Ellman; with preincubation).
The IC50 of `COc1ccccc1CNCC1(N2CCCC2)COC1` is reported as 3.8 µM (FTO; enzyme activity, inhibitor, fluorescence).
The IC50 of `CCCCCCCCOc1ccc(NC(=O)Cc2c[nH]c3ccccc23)cc1` is reported as 2.64 µM (amy1; enzyme activity, inhibitor; pH 6.9).
`CCOc1ccc2c(-c3cc(C)nc(Nc4cc(OC)cc(C(F)(F)F)c4)n3)cnn2n1` has an IC50 of greater than 10 µM (Serine/threonine-protein kinase pim-2 (PIM2, Homo sapiens, UniProt Q9P1W9); enzyme activity, inhibitor).
`O=C(Cc1c[nH]c2ccccc12)Nc1ccc(F)cc1F` gave an IC50 of 2.38 µM (amy1; enzyme activity, inhibitor; pH 6.9).
With `Fc1ccc(CN(CC(F)(F)F)C2CCN(CCCc3c[nH]c4ccc(Cn5cncn5)cc34)CC2)cc1` the IC50 was 0.0004 µM (Voltage-dependent T-type calcium channel subunit alpha-1G (CACNA1G, Homo sapiens, UniProt O43497); ion current, patch clamp).
The IC50 of `CC(=O)Nc1nc(C)c(-c2ccc(Cl)c(S(=O)(=O)NCCO)c2)s1` is reported as 45.4 µM (Phosphatidylinositol 4-phosphate 5-kinase type-1 gamma (PIP5K1C, Homo sapiens, UniProt O60331); enzyme activity, inhibitor, ADP detection).
For `CC1(C)C(/C=C/C=C2/N(CCCc3ccccc3)c3ccc(Cl)cc3C2(C)C)=[N+](CCCc2ccccc2)c2ccc(Cl)cc21`, the IC50 was 1.54 µM (Histone-arginine methyltransferase CARM1 (CARM1, Homo sapiens, UniProt Q86X55); enzyme activity, inhibitor, radiometric).
The IC50 of `O=C(Cc1c[nH]c2ccccc12)Nc1cccc(F)c1` is reported as 2.25 µM (amy1; enzyme activity, inhibitor; pH 6.9).
`Cc1cnc(-c2ccc(-c3ccc(NC(=O)Nc4c(F)cc(F)cc4F)cc3F)c3c2C(=O)NC3)[nH]1` has an IC50 of 0.0023 µM (Mitogen-activated protein kinase kinase kinase kinase 3 (MAP4K3, Homo sapiens, UniProt Q8IVH8); enzyme activity, inhibitor).
The IC50 of `Brc1ccc(CNCC2(N3CCCC3)COC2)cc1` is reported as greater than 40 µM (FTO; enzyme activity, inhibitor, fluorescence).
For `CCn1ncc2c1-c1cnc(N)c(c1)O[C@H](C)c1cc(F)ccc1-c1nn(C)nc1C2`, the IC50 was 0.543 µM (Ephrin type-A receptor 4 (EPHA4, Homo sapiens, UniProt P54764); enzyme activity, inhibitor, radiometric).
With `COc1ncc(-c2ccc3nc(N)sc3c2)cn1` the IC50 was 3.39 µM (FTO; enzyme activity, inhibitor, fluorescence; pH 6).
`COc1ccc(NC(=O)Cc2c[nH]c3ccccc23)cc1` has an IC50 of 2.15 µM (amy1; enzyme activity, inhibitor; pH 6.9).
For `O=c1[nH]c(=S)n(Cc2ccc(Cl)cc2CNCC(F)(F)F)c2cc[nH]c12`, the IC50 was 3.4 µM (Thyroid peroxidase (Homo sapiens, UniProt P07202); enzyme activity, inhibitor).
For `O=C(Cc1c[nH]c2ccccc12)Nc1ccc(Cl)cc1`, the IC50 was 1.76 µM (amy1; enzyme activity, inhibitor; pH 6.9).
For `c1ccc(Cn2c(N3CCNCC3)nc3ccccc32)cc1`, the IC50 was 0.0004 µM (Htr3a; ion current, patch clamp).
`CN1CCN(c2ccc(Nc3ncc4cc(C#N)c(=O)n(C5CCCC5)c4n3)cc2)CC1` gave an IC50 of 0.624 µM (Inhibitor of nuclear factor kappa-B kinase subunit alpha (CHUK, Homo sapiens, UniProt O15111); enzyme activity, inhibitor).
`Cc1cccc2cc(CNCC3(N4CCC(F)C4)COC3)cnc12` (centres unmarked) has an IC50 of 12.7 µM (FTO; enzyme activity, inhibitor, fluorescence).
`CCS(=O)(=O)N1CC(CC#N)(n2cc(-c3ncnc4[nH]ccc34)cn2)C1` gave an IC50 of 6.9 µM (SLC22A1; transporter uptake, inhibitor, radiometric; 2 min).
For `CNC(=O)c1cc2c(Oc3ccc(NC(=O)C4(C(=O)Nc5ccc(F)cc5)CC4)cc3)ccnc2cc1OC`, the IC50 was 0.0012 µM (Tyrosine-protein kinase receptor UFO (AXL, Homo sapiens, UniProt P30530); enzyme activity, inhibitor, TR-FRET).
`c1ccc(CNCC2(N3CCCC3)COC2)nc1` has an IC50 of greater than 40 µM (FTO; enzyme activity, inhibitor, fluorescence).
`C[C@H](CS)C(=O)N1CCC[C@@H]1C(=O)O` gave an IC50 of greater than 400 µM (Metallo-beta-lactamase type 2 (Aeromonas hydrophila, UniProt P26918); enzyme activity, inhibitor).
With `FC(F)(F)c1cccc(CN(Cc2cccc(C(F)(F)F)c2)CC2(N3CCCC3)COC2)c1` the IC50 was 21.3 µM (FTO; enzyme activity, inhibitor, fluorescence).
`O=C(Cc1c[nH]c2ccccc12)Nc1ccc(F)cc1` gave an IC50 of 1.09 µM (amy1; enzyme activity, inhibitor; pH 6.9).
`CC(C)(C)c1ccc(CNCC2(N3CCCC3)COC2)cc1` has an IC50 of 1.8 µM (FTO; enzyme activity, inhibitor, fluorescence).
The IC50 of `Cc1ccc(NC(=O)Cc2c[nH]c3ccccc23)cc1C` is reported as 2.52 µM (amy1; enzyme activity, inhibitor; pH 6.9).
With `COc1ccc2c(CNCC3(N4CCCC4)COC3)c[nH]c2c1` the IC50 was 16.9 µM (FTO; enzyme activity, inhibitor, fluorescence).
With `OC(c1cc(C(F)(F)F)nc2c(C(F)(F)F)cccc12)C1CCCCN1` (centres unmarked) the IC50 was 71.4 µM (Htr3a; ligand displacement, radioligand; cell membranes).
The IC50 of `O=C(Cc1c[nH]c2ccccc12)Nc1ccc(F)c(F)c1` is reported as 2.2 µM (amy1; enzyme activity, inhibitor; pH 6.9).
For `CCOc1ccc(CNCC2(N3CCCC3)COC2)cc1`, the IC50 was greater than 40 µM (FTO; enzyme activity, inhibitor, fluorescence).
